Reference: ChEMBL document CHEMBL3286382, “Synthesis and biological evaluation of imidazo[1,2-a]pyrimidines and imidazo[1,2-a]pyridines as new inhibitors of the Wnt/β-catenin signaling” (Eur J Med Chem, 2014)
The source made the active and inactive calls. The calls are words filed in the database; no cut-off is given here.

Columns and labels:
[1] = tested on: HT-29; assay: Inhibition of Wnt signaling in human HT29 cells assessed as beta-catenin dephosphorylation at S33/37/T41 residues at 25 uM after 24 hrs by Western blot analysis; type: cell-based
Summary of the method: (§1)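 After 24 h exposure, HT-29 cells were washed in cold PBS, lysed on ice for 30 min and cleared at 15 000 g, 4 °C. 10 µg protein was run on 12% SDS-PAGE and transferred to PVDF. Blots were probed with specific primary antibodies, then peroxidase-labelled secondaries, and developed by ECL. β-actin re-probing served as the loading control.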

[2] = tested on: HT-29; assay: Cell cycle arrest in human HT-29 cells assessed as accumulation of cells at G1 phase at 25 uM after 24 hrs by flow cytometry; type: functional, cell-based
Summary of the method: (§2)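 Exponentially growing HT-29 cells (1.5 × 10^5) were treated with the compounds for 24 h, then collected and fixed in ice-cold 70% ethanol. Fixed cells were treated with lysis buffer holding RNase A and 0.1% Triton X-100, stained with PI and analysed for DNA content by flow cytometry.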

[3] = tested on: HT-29; assay: Antiproliferative activity against human HT-29 cells after 72 hrs by MTT assay; type: functional; details: HT-29, 72 h
Summary of the method: (§3)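 Cells grown in DMEM with 10% FBS, penicillin G, streptomycin and L-glutamine, seeded 7 x 10^3 per well, left 24 h, then exposed to scalar concentrations in complete medium for 72 h at 37 °C, 5% CO2. Viability read by MTT; IC50 taken as the concentration giving 50% inhibition of proliferation.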

[4] = tested on: HT-29; assay: Inhibition of Wnt signaling in human HT29 cells assessed as inhibition of beta-catenin-mediated Tcf/Lef transcriptional activity at 25 uM after 24 hrs by dual luciferase reporter gene assay relative to control in presence of GSK-3beta inhibitor LiCl; type: cell-based
Summary of the method: (§4)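 HT-29 cells (1.4 x 10^4) were co-transfected with 1 µg BAT-LUX, which carries 7 TCF sites and the siamois promoter driving firefly luciferase, plus 1 µg Renilla vector. Cells were then treated at 37 °C for 24 h, with or without the GSK-3β inhibitor LiCl. Dual-Glo readout; values are the mean firefly/Renilla ratio.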

[5] = tested on: HT-29; assay: Inhibition of Wnt signaling in human HT29 cells assessed as inhibition of beta-catenin-mediated Tcf/Lef transcriptional activity after 24 hrs by dual luciferase reporter gene assay relative to control; type: cell-based; details: HT-29, 24 h
[6] = tested on: HT-29; assay: Inhibition of Wnt/beta-catenin signaling in human HT29 cells assessed as […] in axin2 mRNA expression at 25 uM after 24 hrs by quantitative real-time PCR assay; type: cell-based
Summary of the method: (§5)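 Total RNA was extracted with TRIzol from HT-29 cells treated for 24 h. Transcripts were measured by real-time RT-PCR with GUS as the reference gene, and expression was expressed relative to untreated cells.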

[7] = tested on: HT-29; assay: Inhibition of Wnt/beta-catenin signaling in human HT29 cells assessed as downregulation of cyclin B1 protein expression at 25 uM after 24 hrs by Western blot analysis; type: cell-based; summary of the method: as §1
[8] = tested on: A549; assay: Antiproliferative activity against human A549 cells after 72 hrs by MTT assay; type: functional; details: A549, 72 h; summary of the method: as §3
[9] = species on record: Danio rerio; assay: Toxicity in zebrafish larvae assessed as mortality at 5 to 25 uM treated for 7 days; type: organism-based; details: in vivo, 168 h
Summary of the method: (§6)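 Wild-type zebrafish larvae raised under standard conditions were exposed to compounds dissolved in E3 medium. The medium containing compound was renewed every day for 7 days. The read-out was survival rate (mortality) at the end of exposure.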

[10] = tested on: HT-29; assay: Inhibition of Wnt/beta-catenin signaling in human HT29 cells assessed as decrease in TCF4 mRNA expression at 25 uM after 24 hrs by quantitative real-time PCR assay; type: cell-based; summary of the method: as §5
[11] = tested on: HT-29; assay: Inhibition of Wnt/beta-catenin signaling in human HT29 cells assessed as increase in phosphorylated c-myc level at 25 uM after 24 hrs by Western blot analysis; type: cell-based; summary of the method: as §1
[12] = species on record: Danio rerio; assay: Toxicity in zebrafish larvae assessed as mortality at 1 uM treated for 7 days; type: organism-based; details: in vivo, 168 h; summary of the method: as §6
[13] = tested on: HT-29; assay: Inhibition of Wnt signaling in human HT29 cells assessed as inhibition of beta-catenin-mediated Tcf/Lef transcriptional activity at 25 uM after 24 hrs by dual luciferase reporter gene assay relative to control; type: cell-based; summary of the method: as §4
[14] = tested on: HT-29; assay: Inhibition of Wnt/beta-catenin signaling in human HT29 cells assessed as […] protein level at 25 uM after 24 hrs by Western blot analysis; type: cell-based; summary of the method: as §1
[15] = tested on: HT-29; assay: Cell cycle arrest in human HT-29 cells assessed as reduction of cells in G2/M phase at 25 uM after 24 hrs by flow cytometry; type: functional, cell-based; summary of the method: as §2
[16] = tested on: HT-29; assay: Inhibition of Wnt/beta-catenin signaling in human HT29 cells assessed as increase in p21 protein expression at 25 uM after 24 hrs by Western blot analysis; type: cell-based; summary of the method: as §1
[17] = tested on: HT-29; assay: Inhibition of Wnt/beta-catenin signaling in human HT29 cells assessed as effect on c-myc mRNA expression at 25 uM after 24 hrs by quantitative real-time PCR assay; type: cell-based; summary of the method: as §5
[18] = tested on: HT-29; assay: Inhibition of Wnt/beta-catenin signaling in human HT29 cells assessed as downregulation of cyclin D1 protein expression at 25 uM after 24 hrs by Western blot analysis; type: cell-based; summary of the method: as §1
[19] = tested on: HepG2; assay: Antiproliferative activity against human HepG2 cells after 72 hrs by MTT assay; type: functional; details: HepG2, 72 h; summary of the method: as §3
[20] = tested on: HT-29; assay: Inhibition of Wnt/beta-catenin signaling in human HT29 cells assessed as GSK3-beta dephosphorylation at Ser21/Ser9 residues at 25 uM after 24 hrs by Western blot analysis; type: cell-based; summary of the method: as §1
[21] = Antiproliferative activity against human fibroblasts after 72 hrs by MTT assay; type: cell-based, Fibroblast
[22] = tested on: HT-29; assay: Cell cycle arrest in human HT-29 cells assessed as reduction of cells in S phase at 25 uM after 24 hrs by flow cytometry; type: functional, cell-based; summary of the method: as §2
[23] = tested on: LoVo; assay: Antiproliferative activity against human LoVo cells after 72 hrs by MTT assay; type: functional; summary of the method: as §3
[24] = tested on: HT-29; assay: Inhibition of Wnt signaling in human HT29 cells assessed as increase in cytoplasmic beta-catenin at 25 uM after 24 hrs by fluorescence microscopy; type: cell-based
Summary of the method: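 Cells were fixed in cold 4% formaldehyde for 15 min and stained with anti-β-catenin (mouse, 1:50), then an Alexa-conjugated secondary, with DAPI counterstain. Images were taken on a video-confocal microscope with a 60x objective.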

[25] = species on record: Danio rerio; assay: Inhibition of Wnt/beta-catenin signaling in zebrafish larvae assessed as inhibition of Tcf/Lef transcriptional activity at 10 uM after 72 hrs by GFP reporter assay; type: functional, organism-based
Summary of the method: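 TCF/LEF-GFP reporter zebrafish were exposed from 24 hours post-fertilization for 72 h, with compounds dissolved in E3 medium that was renewed daily. GFP in the head and intestine was imaged by fluorescence stereomicroscope at 8X, alongside bright-field images.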

GI50 [3] [µM] | IC50 [5] [µM] | GI50 [8] [µM] | GI50 [19] [µM] | GI50 [23] [µM] | SMILES | further results
88.2 | 22.3 | 51 | 87.1 | 54.2 | CCCSc1nc(N)cc(OCc2ccccc2)n1 | –
65.8 | 46.2 | 35.2 | 42.9 | 40 | CC(=O)Nc1cc(OCc2ccccc2)nc(SCc2ccccc2)n1 | –
> 100 | 16.1 | 71 | > 100 | 74.9 | Cc1cc(OCc2ccccc2)n2cc(-c3ccc([N+](=O)[O-])cc3)nc2n1 | –
40 | 72.2 | 18.7 | 60.8 | 54.5 | CC(C)COc1cc(N)nc(SCc2ccccc2)n1 | –
> 100 | 30.7 | 83.3 | 77 | 68 | CC(C)Cn1c(SCc2ccccc2)nc(N)cc1=O | –
100 | 54.3 | > 100 | 97.8 | 84.9 | Nc1cc(=O)n(Cc2ccccc2)c(SCc2ccccc2)n1 | –
35.7 | > 100 | 19.9 | 64.4 | 53.9 | CC(=O)Nc1cc(OCC(C)C)nc(SCc2ccccc2)n1 | –
53.9 | > 100 | 46.2 | 49 | 53.7 | Nc1cc(OCc2ccccc2)nc(SCc2ccccc2)n1 | –
59.9 | 81.8 | 75.7 | 75.1 | 54.9 | CCCSc1nc(NC(C)=O)cc(OCc2ccccc2)n1 | –
> 100 | 67 | 7 | > 100 | 61.9 | COc1cc(OC)n2cc(-c3ccc(N(Cc4ccccc4)Cc4ccccc4)cc3)nc2n1 | –

Second part, the molecule before the results:

SMILES | GI50 [3] [µM] | IC50 [5] [µM] | GI50 [8] [µM] | GI50 [19] [µM] | GI50 [23] [µM] | further results
Cc1ccc2nc(-c3ccc(NCc4ccccc4)cc3)cn2c1 | 8.8 | 11.1 | 56.1 | > 100 | – | inhibition [1]: Active; Activity [2]: inactive; inhibition [4]: Active; inhibition [6]: Active; inhibition [7]: Active; Activity [9]: Toxic; inhibition [10]: Active; inhibition [11]: Active; Activity [12]: Non-toxic; inhibition [13]: Active; inhibition [14]: Active; Activity [15]: inactive; inhibition [16]: Active; inhibition [17]: inactive; inhibition [18]: Active; inhibition [20]: inactive; GI50 at 72 h [21]: > 100 µM; Activity [22]: inactive
Cc1ccc2nc(-c3ccc([N+](=O)[O-])cc3)cn2c1 | > 100 | 6.2 | > 100 | > 100 | > 100 | inhibition [4]: Active; inhibition [6]: Active; inhibition [24]: Active; inhibition [13]: Active; inhibition [20]: inactive
Cc1ccn2cc(-c3ccc(NC(=O)c4ccccc4C(=O)O)cc3)nc2c1 | > 100 | > 100 | > 100 | – | – | –
COc1cc(OC)n2cc(-c3ccc(N)cc3)nc2n1 | > 100 | 14.3 | > 100 | > 100 | > 100 | –
Cc1cc(O)n2cc(-c3ccc([N+](=O)[O-])cc3)nc2n1 | 90.1 | 10.4 | 38.9 | > 100 | 87.6 | Activity [2]: inactive; inhibition [4]: Active; inhibition [6]: Active; inhibition [7]: Active; inhibition [10]: Active; inhibition [24]: Active; inhibition [11]: Active; inhibition [13]: Active; inhibition [14]: Active; Activity [15]: inactive; inhibition [16]: Active; inhibition [17]: inactive; inhibition [18]: Active; inhibition [20]: inactive; GI50 at 72 h [21]: > 100 µM; Activity [22]: inactive
Cc1ccn2cc(-c3ccc(N)cc3)nc2c1 | 93.6 | 42.2 | > 100 | – | – | –
Cc1ccn2cc(-c3ccc(NCc4ccccc4)cc3)nc2c1 | 17.5 | 17.8 | – | – | – | GI50 at 72 h [21]: > 100 µM
O=C(Nc1cccc2cccnc12)c1ccc(N2C(=O)[C@@H]3[C@H](C2=O)[C@@H]2C=C[C@H]3C2)cc1 | > 100 | – | > 100 | 95.4 | 63.1 | inhibition [4]: Active; inhibition [6]: Active; inhibition [13]: Active; inhibition [25]: Active
Cc1ccc2nc(-c3ccc(NC(=O)c4ccccc4C(=O)O)cc3)cn2c1 | > 100 | 9.7 | > 100 | > 100 | 90.7 | inhibition [1]: Active; inhibition [4]: Active; inhibition [6]: Active; inhibition [24]: Active; inhibition [13]: Active; inhibition [14]: Active; inhibition [20]: inactive
CC(=O)Nc1cc(=O)n(CC(C)C)c(SCc2ccccc2)n1 | 68.4 | 43 | 46.4 | 67.6 | 58.5 | –
Cc1ccc2nc(-c3ccc(N)cc3)cn2c1 | 82.9 | 52.6 | > 100 | > 100 | 65.2 | –
Cc1ccn2cc(-c3ccc([N+](=O)[O-])cc3)nc2c1 | > 100 | 23.1 | 62.4 | – | – | –
COc1cc(OC)n2cc(-c3ccc(NCc4ccccc4)cc3)nc2n1 | > 100 | 34.6 | > 100 | > 100 | > 100 | –
CNc1ccc(-c2cn3c(OC)cc(OC)nc3n2)cc1 | > 100 | 72.2 | > 100 | > 100 | > 100 | –
Cc1ccc2nc(-c3ccc(N(Cc4ccccc4)Cc4ccccc4)cc3)cn2c1 | 37.6 | 19.5 | 60 | – | – | –
COc1cc(OC)n2cc(-c3ccc([N+](=O)[O-])cc3)nc2n1 | > 100 | 57.8 | 36.6 | 35.9 | 70.6 | –
O=C1[C@H](Cc2ccc(O)cc2)N2C(=O)CCN(C(=O)NCc3ccccc3)[C@H]2CN1Cc1cccc2ccccc12 | 17.2 | 18.7 | 6.1 | 12.7 | 15.6 | inhibition [4]: Active; inhibition [6]: Active; inhibition [13]: Active
